# In PubChem BioAssay:
# Unmarked numbers belong to inactive results. Unless noted, no stated cut-off is given here; in the data, active means inhibition above about 30%; inactive means the rest.
# Assay: growth suppression of yeast trafficking mutant, preliminary HTS, modulators of trafficking downstream of Golgi apparatus project, 1536-format plate, OD 615 nm (AID 637)
# Details: yeast transport mutant growth, absorbance 615 nm, 18 h; active compounds read high
row,Structure (SMILES),inhibition [%]
1,CCOC(=O)c1ccc(NS(=O)(=O)c2ccc3c(c2)oc(=O)n3C)cc1,-2.17
2,O=C(Nc1ccc2c(c1)OCCO2)NC1CCCCC1,-1.13
3,O=C(CSc1nnnn1-c1ccccc1Cl)Nc1ccc2c(c1)OCCO2,4.33
4,COc1ccc(-c2nc(CSCC(=O)NCc3ccc4c(c3)OCO4)c(C)o2)cc1OC,1.5
5,Cc1cnc(NC(=O)CSc2nnc(COc3c(C)cccc3C)o2)s1,4.83
6,Cc1cccc(C2CC(c3ccccc3)Nc3nc(N)nn32)c1 (stereo not given),1.15
7,CCc1ccccc1N1CC23C=CC(O2)C(C(=O)O)C3C1=O (stereo not given),0.83
8,CCOC(=O)C1CCN(Cc2ccc(F)c(Br)c2)CC1,9.5
9,CCOc1ccccc1N1Cc2cc(C)c(C)cc2C1,-0.83
10,CCN1CCN(C(CNC(=O)c2ccc3c(c2)OCO3)c2cccnc2)CC1 (stereo not given),-6.23
11,O=C(NCCSc1c[nH]c2ccccc12)c1ccco1,0
12,COCCNC(=O)CN(C)S(=O)(=O)c1ccc(Br)cc1,-3.23
13,COc1cc(C(=O)Nc2cccc(-c3nncn3C)c2)cc(OC)c1OC,-5.5
14,CN1CCN(Cc2nc3c(c(=O)n(C)c(=O)n3C)n2Cc2ccccc2Cl)CC1,-2.17
15,O=C(OCCN=C1NS(=O)(=O)c2ccccc21)C1CC(=O)N(c2ccc(Cl)cc2)C1 (stereo not given),-1.67
16,COc1cccc2cc(C(=O)OC3CCN(C)CC3)c(=O)oc12,0.67
17,Cc1cccc(N2C(=O)CC(N3CCN(c4cccc(C(F)(F)F)c4)CC3)C2=O)c1 (stereo not given),-9
18,O=c1c2ccccc2nc2n1CCN2,5.16
19,CCOC(=O)C1=C(C)Nc2nnnn2C1c1ccc(OC)c(Br)c1 (stereo not given),14.8
20,COc1ccc(-n2c(Cc3cccn3C)nnc2SCC(N)=O)cc1,-3.5

row,Structure (SMILES),inhibition [%]
1,COc1ccccc1NC(=O)CSc1nnc(Cc2cccn2C)n1-c1ccc(F)cc1,-2.67
2,CC(=O)Nc1cccc(Oc2nc(C)cc(C)c2C#N)c1,0.5
3,COc1ccc(CNC(=O)c2ccc(CN3CCOCC3)cc2)cc1,4.52
4,Cc1cc(OCC(=O)NCCO)cc(C)c1Cl,-1.67
5,COc1ccc(C)cc1S(=O)(=O)N1CCN(S(=O)(=O)c2cc(C)ccc2OC)CC1,-9.03
6,CCCCC(NS(=O)(=O)c1ccc(OC)cc1)C(=O)O (stereo not given),-4.17
7,CCOc1ccc(Cn2nnc(C(=O)Nc3ccc(OC)cc3OC)c2N)cc1,-5.9
8,Cc1cc(C)c(NC(=O)CSc2nc3c(c(=O)n2C)SC(C)C3)c(C)c1 (stereo not given),10
9,COc1ccccc1N1C(=O)CCC1(C#N)c1ccccc1 (stereo not given),-3.49
10,CCOc1ccc(N(CC(=O)NC2CCCC(C)C2C)S(=O)(=O)c2c(C)noc2C)cc1 (stereo not given),13.5
11,CCN1C(=O)c2ccccc2S(=O)(=O)c2ccc(C(=O)NCc3cccnc3)cc21,8.5
12,Cc1ccc(C(=O)CC2(O)C(=O)N(C)c3ccc(Br)cc32)c(C)c1 (stereo not given),-0.83
13,CCN1CCN(C(=O)c2cn(CC)c3ccc(S(=O)(=O)N(C)C)cc3c2=O)CC1,-1
14,COc1ccc(OC)c(NC(=O)CSc2nnc(Cc3cccn3C)n2-c2ccc(F)cc2)c1,0
15,CCOc1ccc(-c2nnc(SCC(=O)N3CCN(c4ccccc4)CC3)o2)cc1,-3.28
16,COCCCN(C)C1CCN(C(=O)Nc2ccc(F)cc2)CC1,-1.5
17,COc1cccc(C2CC(=O)Nc3c2c(=O)n(C)c(=O)n3C)c1OC (stereo not given),-4.75
18,CCCC(=O)C1=C(N(C)c2ccccc2)CC(C)(C)C(C(=O)OC)C1=O (stereo not given),-2.83
19,CC(=O)N1c2c(cc(Br)cc2S(=O)(=O)NCC2COc3ccccc3O2)CC1C (stereo not given),-2.06
20,CCCCNC(=O)Cn1c(=O)n(C)c2ccccc21,-2

# Assay: OD615 S. cerevisiae growth inhibition, permissive medium, pilot counter-assay, permissive growth control for S. cerevisiae lifespan shortening project (AID 705;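 active means growth inhibition above 25% in both replicates, a cutoff set 3 SD above the mean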)
# Details: OD615, 24 h, at 10 µM, active compounds read high
# Summary of the method: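 System: engineered DeaD yeast; Medium: permissive raffinose/galactose medium; Compound dosing: 10 µM single dose, 0.25% DMSO; Incubation: 4 h cell pre-growth, 24 h exposure at 30 °C; Technique: OD at 615 nm; Evaluation: growth inhibition from lowered OD615 after 24 h.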
row,Structure (SMILES),growth inhibition [%]
1,CCOC(=O)c1ccc(NS(=O)(=O)c2ccc3c(c2)oc(=O)n3C)cc1,-0.745
2,O=C(Nc1ccc2c(c1)OCCO2)NC1CCCCC1,-1.73
3,O=C(CSc1nnnn1-c1ccccc1Cl)Nc1ccc2c(c1)OCCO2,1.69
4,COc1ccc(-c2nc(CSCC(=O)NCc3ccc4c(c3)OCO4)c(C)o2)cc1OC,-13.4
5,Cc1cnc(NC(=O)CSc2nnc(COc3c(C)cccc3C)o2)s1,-10.4
6,Cc1cccc(C2CC(c3ccccc3)Nc3nc(N)nn32)c1 (stereo not given),1.73
7,CCc1ccccc1N1CC23C=CC(O2)C(C(=O)O)C3C1=O (stereo not given),1.68
8,CCOC(=O)C1CCN(Cc2ccc(F)c(Br)c2)CC1,-3.72
9,CCOc1ccccc1N1Cc2cc(C)c(C)cc2C1,-16.8
10,CCN1CCN(C(CNC(=O)c2ccc3c(c2)OCO3)c2cccnc2)CC1 (stereo not given),-12.5
11,O=C(NCCSc1c[nH]c2ccccc12)c1ccco1,-5
12,COCCNC(=O)CN(C)S(=O)(=O)c1ccc(Br)cc1,-11.6
13,COc1cc(C(=O)Nc2cccc(-c3nncn3C)c2)cc(OC)c1OC,2.38
14,CN1CCN(Cc2nc3c(c(=O)n(C)c(=O)n3C)n2Cc2ccccc2Cl)CC1,-5.17
15,O=C(OCCN=C1NS(=O)(=O)c2ccccc21)C1CC(=O)N(c2ccc(Cl)cc2)C1 (stereo not given),6.61
16,COc1cccc2cc(C(=O)OC3CCN(C)CC3)c(=O)oc12,-7.33
17,Cc1cccc(N2C(=O)CC(N3CCN(c4cccc(C(F)(F)F)c4)CC3)C2=O)c1 (stereo not given),-12.6
18,O=c1c2ccccc2nc2n1CCN2,-3.22
19,CCOC(=O)C1=C(C)Nc2nnnn2C1c1ccc(OC)c(Br)c1 (stereo not given),-8.85
20,COc1ccc(-n2c(Cc3cccn3C)nnc2SCC(N)=O)cc1,8.68

row,Structure (SMILES),growth inhibition [%]
1,COc1ccccc1NC(=O)CSc1nnc(Cc2cccn2C)n1-c1ccc(F)cc1,-3.11
2,CC(=O)Nc1cccc(Oc2nc(C)cc(C)c2C#N)c1,-17.1
3,COc1ccc(CNC(=O)c2ccc(CN3CCOCC3)cc2)cc1,-8.78
4,Cc1cc(OCC(=O)NCCO)cc(C)c1Cl,-15
5,COc1ccc(C)cc1S(=O)(=O)N1CCN(S(=O)(=O)c2cc(C)ccc2OC)CC1,-15.6
6,CCCCC(NS(=O)(=O)c1ccc(OC)cc1)C(=O)O (stereo not given),-19.3
7,CCOc1ccc(Cn2nnc(C(=O)Nc3ccc(OC)cc3OC)c2N)cc1,-10.3
8,Cc1cc(C)c(NC(=O)CSc2nc3c(c(=O)n2C)SC(C)C3)c(C)c1 (stereo not given),-7.85
9,COc1ccccc1N1C(=O)CCC1(C#N)c1ccccc1 (stereo not given),-7.28
10,CCOc1ccc(N(CC(=O)NC2CCCC(C)C2C)S(=O)(=O)c2c(C)noc2C)cc1 (stereo not given),-9.98
11,CCN1C(=O)c2ccccc2S(=O)(=O)c2ccc(C(=O)NCc3cccnc3)cc21,-2.51
12,Cc1ccc(C(=O)CC2(O)C(=O)N(C)c3ccc(Br)cc32)c(C)c1 (stereo not given),2.26
13,CCN1CCN(C(=O)c2cn(CC)c3ccc(S(=O)(=O)N(C)C)cc3c2=O)CC1,-7.52
14,COc1ccc(OC)c(NC(=O)CSc2nnc(Cc3cccn3C)n2-c2ccc(F)cc2)c1,4.57
15,CCOc1ccc(-c2nnc(SCC(=O)N3CCN(c4ccccc4)CC3)o2)cc1,-3.14
16,COCCCN(C)C1CCN(C(=O)Nc2ccc(F)cc2)CC1,-6.78
17,COc1cccc(C2CC(=O)Nc3c2c(=O)n(C)c(=O)n3C)c1OC (stereo not given),-3.2
18,CCCC(=O)C1=C(N(C)c2ccccc2)CC(C)(C)C(C(=O)OC)C1=O (stereo not given),-1.78
19,CC(=O)N1c2c(cc(Br)cc2S(=O)(=O)NCC2COc3ccccc3O2)CC1C (stereo not given),-0.935
20,CCCCNC(=O)Cn1c(=O)n(C)c2ccccc21,-9.7
